Where “and” joins values, the source holds several entries; their conditions need not be identical. Identical values can stand only once.
Experiments:
[1] = species on record: Rattus norvegicus; assay: The compound was tested for anti-uterotrophic activity in immature rats(Dosage 100 ug); assay type: functional
In short: (§1)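 Holtzman rats, immature (19-20 days, 40-45 g), in groups of six. Each rat received estradiol 1 µg/day sc in corn oil plus compound sc in corn oil as a daily per-rat dose, for 3 days. Rats killed on day 4. Inhibition of estradiol-driven uterine wet weight (weighed to 0.1 mg).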

[2] = species on record: Rattus norvegicus; assay: The compound was tested for uterotropic activity in immature rats(Dosage 10 ug); assay type: functional
In short: (§2)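 Holtzman rats, immature (19-20 days, 40-45 g), in groups of six. Compound given subcutaneously in corn oil as a daily per-rat dose for 3 days. Rats killed on day 4 and uterine wet weight recorded to the nearest 0.1 mg.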

[3] = species on record: Rattus norvegicus; assay: The compound was tested for anti-uterotrophic activity in immature rats(Dosage 1000 ug); assay type: functional; in short: as §1
[4] = species on record: Rattus norvegicus; assay: The compound was tested for uterotropic activity in immature rats(Dosage 1 ug); assay type: functional; in short: as §2
[5] = species on record: Rattus norvegicus; assay: The compound was tested for uterotropic activity in immature rats(Dosage 1000 ug); assay type: functional; in short: as §2
[6] = species on record: Rattus norvegicus; assay: The compound was tested for anti-uterotrophic activity in immature rats(Dosage 1 ug); assay type: functional; in short: as §1
[7] = species on record: Rattus norvegicus; assay: The compound was tested for anti-uterotrophic activity in immature rats(Dosage 10 microg); assay type: functional; in short: as §1
[8] = species on record: Rattus norvegicus; assay: The compound was tested for uterotropic activity in immature rats(Dosage 100 ug); assay type: functional; in short: as §2
[9] = tested on: Rattus norvegicus; assay: The compound was tested for serum prolactin level in rats at 1 mg/kg dose after peroral administration exp1; assay type: functional, organism-based; design: dose 1 mg/kg
[10] = tested on: Rattus norvegicus; assay: The compound was tested for serum prolactin level in rats at 1 mg/kg dose after peroral administration; assay type: functional, organism-based; design: dose 1 mg/kg
[11] = tested on: Rattus norvegicus; assay: The compound was tested for serum prolactin level in rats at 10 mg/kg dose after peroral administration; assay type: functional, organism-based; design: dose 10 mg/kg
[12] = tested on: Rattus norvegicus; assay: The compound was tested for serum LH level in rats at 1 mg/kg dose after peroral administration; assay type: functional, organism-based; design: dose 1 mg/kg
[13] = species on record: Rattus norvegicus; assay: The compound was tested for uterotropic activity in immature rats(Dosage 0.1 ug); assay type: functional; in short: as §2
[14] = tested on: Rattus norvegicus; assay: The compound was tested for no of tumors without change at 10 mg/kg dose after peroral administration (experiment-2); assay type: functional; details: route oral
In short: (§3)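 DMBA-induced mammary tumors in female Sprague-Dawley rats. Compound given orally twice daily in PEG-400:water (1:1) for 21 days; controls received vehicle alone. Tumors measured by caliper at start and weekly; area is largest × smallest diameter. Tumors scored as complete or partial remission, no change or progression. Mean ± SE.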

[15] = tested on: Rattus norvegicus; assay: The compound was tested for the no of tumors at 10 mg/kg dose finish of the experiment after peroral administration (experiment-2); assay type: functional; details: route oral; in short: as §3
[16] = tested on: Rattus norvegicus; assay: The compound was tested for no of tumors without change at 10 mg/kg dose after peroral administration (experiment-I); assay type: functional; details: route oral; in short: as §3
[17] = tested on: Rattus norvegicus; assay: The compound was tested for no of tumors with partial remission at 1 mg/kg dose after peroral administration (experiment-I); assay type: functional; details: route oral; in short: as §3
[18] = tested on: Rattus norvegicus; assay: The compound was tested for the no of tumors at 10 mg/kg dose finish of the experiment after peroral administration (experiment-I); assay type: functional; details: route oral; in short: as §3
[19] = tested on: Rattus norvegicus; assay: The compound was tested for the no of tumors at 1 mg/kg dose start of the experiment after peroral administration (experiment-I); assay type: functional; details: route oral; in short: as §3
[20] = tested on: Rattus norvegicus; assay: The compound was tested for no of tumors with partial remission at 10 mg/kg dose after peroral administration (experiment-2); assay type: functional; details: route oral; in short: as §3
[21] = tested on: Rattus norvegicus; assay: The compound was tested for the no of tumors at 1 mg/kg dose finish of the experiment after peroral administration (experiment-I); assay type: functional; details: route oral; in short: as §3
[22] = tested on: Rattus norvegicus; assay: The compound was tested for the growth of mammary tumors in rats at 1 mg/kg dose after peroral administration at the end of the exp-1; assay type: functional; details: route oral; in short: as §3
[23] = tested on: Rattus norvegicus; assay: The compound was tested for the progression of no of tumors at 10 mg/kg dose after peroral administration (experiment-2); assay type: functional; details: route oral; in short: as §3
[24] = tested on: Rattus norvegicus; assay: The compound was tested for no of tumors with complete remission at 10 mg/kg dose after peroral administration (experiment-2); assay type: functional; details: route oral; in short: as §3
[25] = tested on: Rattus norvegicus; assay: The compound was tested for the % change of tumor area at 10 mg/kg dose after peroral administration (experiment-2); details: route oral
[26] = tested on: Rattus norvegicus; assay: The compound was tested for the progression of no of tumors at 10 mg/kg dose after peroral administration (experiment-I); assay type: functional; details: route oral; in short: as §3
[27] = tested on: Rattus norvegicus; assay: The compound was tested for no of tumors with complete remission at 10 mg/kg dose after peroral administration (experiment-I); assay type: functional; details: route oral; in short: as §3
[28] = tested on: Rattus norvegicus; assay: The compound was tested for no of tumors with partial remission at 10 mg/kg dose after peroral administration (experiment-I); assay type: functional; details: route oral; in short: as §3
[29] = tested on: Rattus norvegicus; assay: The compound was tested for no of tumors without change at 1 mg/kg dose after peroral administration (experiment-I); assay type: functional; details: route oral; in short: as §3
[30] = tested on: Rattus norvegicus; assay: The compound was tested for the no of tumors at 10 mg/kg dose start of the experiment after peroral administration (experiment-2); assay type: functional; details: route oral; in short: as §3
[31] = tested on: Rattus norvegicus; assay: The compound was tested for no of tumors with complete remission at 1 mg/kg dose after peroral administration (experiment-I); assay type: functional; details: route oral; in short: as §3
[32] = tested on: Rattus norvegicus; assay: The compound was tested for the progression of no of tumors at 1 mg/kg dose after peroral administration (experiment-I); assay type: functional; details: route oral; in short: as §3
[33] = tested on: Rattus norvegicus; assay: The compound was tested for the % change of tumor area at 1 mg/kg dose after peroral administration (experiment-I); assay type: functional; details: route oral; in short: as §3
[34] = tested on: Rattus norvegicus; assay: The compound was tested for the no of tumors at 10 mg/kg dose start of the experiment after peroral administration (experiment-I); assay type: functional; details: route oral; in short: as §3
[35] = tested on: Rattus norvegicus; assay: The compound was tested for the growth of tumors at 10 mg/kg dose start of the experiment after peroral administration (experiment-2); assay type: functional; details: route oral; in short: as §3
[36] = tested on: Rattus norvegicus; assay: The compound was tested for the growth of mammary tumors in rats at 10 mg/kg dose after peroral administration at the end of the exp-2; assay type: functional; details: route oral; in short: as §3
[37] = tested on: Rattus norvegicus; assay: The compound was tested for the growth of tumors at 10 mg/kg dose finish of the experiment after peroral administration (experiment-2); assay type: functional; details: route oral; in short: as §3

## CC(C)N(CCOc1ccc(C(=O)c2c(-c3ccc(O)cc3)sc3cc(O)ccc23)cc1)C(C)C
[1]
  Mean uterine weight: 69.5 mg
[2]
  Mean uterine weight: 50 mg
[3]
  Mean uterine weight: 70.2 mg
[4]
  Mean uterine weight: 37.3 mg
[5]
  Mean uterine weight: 60.4 mg
[6]
  Mean uterine weight: 60.1 mg
[7]
  Mean uterine weight: 58.7 mg
[8]
  Mean uterine weight: 62.1 mg

## CCN(CC)CCOc1ccc(C(=O)c2c(-c3ccc(O)cc3)sc3cc(O)ccc23)cc1
[1]
  Mean uterine weight: 66.4 mg
[2]
  Mean uterine weight: 53.6 mg
[3]
  Mean uterine weight: 66 mg
[4]
  Mean uterine weight: 45.4 mg
[5]
  Mean uterine weight: 66.5 mg
[6]
  Mean uterine weight: 56.2 mg
[7]
  Mean uterine weight: 61.3 mg
[8]
  Mean uterine weight: 67.6 mg

## O=C(c1ccc(OCCN2CCCCCC2)cc1)c1c(-c2ccc(O)cc2)sc2cc(O)ccc12
[1]
  Mean uterine weight: 39.7 mg
[2]
  Mean uterine weight: 46.6 mg
[3]
  Mean uterine weight: 36.7 mg
[4]
  Mean uterine weight: 52.7 mg
[5]
  Mean uterine weight: 40.1 mg
[6]
  Mean uterine weight: 56.3 mg
[7]
  Mean uterine weight: 52.7 mg
[8]
  Mean uterine weight: 43.9 mg

## CN(C)CCOc1ccc(C(=O)c2c(-c3ccc(O)cc3)sc3cc(O)ccc23)cc1
[1]
  Mean uterine weight: 64.7 mg
[2]
  Mean uterine weight: 55 mg
[3]
  Mean uterine weight: 70.8 mg
[4]
  Mean uterine weight: 44.6 mg
[5]
  Mean uterine weight: 71.5 mg
[6]
  Mean uterine weight: 54.7 mg
[7]
  Mean uterine weight: 54.3 mg
[8]
  Mean uterine weight: 66 mg

## O=C(c1ccc(OCCN2CCCCC2)cc1)c1c(-c2ccc(O)cc2)sc2cc(O)ccc12
[9]
  Serum prolactin level: 0.000204 mg/mL
[10]
  Serum prolactin level: 7.24e-05 mg/mL
[11]
  Serum prolactin level: 0.000711 mg/mL
[12]
  Serum LH level: 3.08e-05 mg/mL and 2.77e-05 mg/mL

## C[C@]12CC[C@@H]3c4ccc(O)cc4CC[C@H]3[C@@H]1CC[C@@H]2O [ESTRADIOL]
[13]
  Mean uterine weight: 82.3 mg

## O=C(c1ccc(OCCN2CCCC2)cc1)c1c(-c2ccc(O)cc2)sc2cc(O)ccc12 [LY-117018]
[1]
  Mean uterine weight: 42.7 mg
[2]
  Mean uterine weight: 46.6 mg
[3]
  Mean uterine weight: 36.1 mg
[4]
  Mean uterine weight: 55.1 mg
[5]
  Mean uterine weight: 40.7 mg
[6]
  Mean uterine weight: 61.7 mg
[7]
  Mean uterine weight: 44.5 mg
[8]
  Mean uterine weight: 43.9 mg

## Cl.O=C(c1ccc(OCCN2CCCCC2)cc1)c1c(-c2ccc(O)cc2)sc2cc(O)ccc12 [RALOXIFENE HYDROCHLORIDE]
[14]
  No. of tumours: 1
[15]
  No. of tumours: 5
[16]
  No. of tumours: 2
[17]
  No. of tumours: 2
[18]
  No. of tumours: 13
[19]
  No. of tumours: 9
[20]
  No. of tumours: 2
[21]
  No. of tumours: 9
[22]
  Tumor area: 33.3 mm**2 and <77.3 mm**2
[23]
  No. of tumours: 2
[24]
  No. of tumours: 4
[25]
  % change tumor area: 417%
[26]
  No. of tumours: 4
[27]
  No. of tumours: 1
[28]
  No. of tumours: 2
[29]
  No. of tumours: 4
[30]
  No. of tumours: 9
[31]
  No. of tumours: 1
[32]
  No. of tumours: 2
[33]
  % change tumor area: 132% and 378%
[34]
  No. of tumours: 9

## O=C(c1ccc(OCCN2CCCCC2)cc1)c1c(-c2ccc(O)cc2)sc2cc(O)ccc12 [RALOXIFENE]
[1]
  Mean uterine weight: 32.5 mg
[2]
  Mean uterine weight: 42.2 mg
[3]
  Mean uterine weight: 28.9 mg
[4]
  Mean uterine weight: 48.6 mg
[5]
  Mean uterine weight: 35.4 mg
[6]
  Mean uterine weight: 48.7 mg
[7]
  Mean uterine weight: 36.7 mg
[8]
  Mean uterine weight: 42.7 mg

## CC/C(=C(\c1ccccc1)c1ccc(OCCN(C)C)cc1)c1ccccc1 [TAMOXIFEN]
[14]
  No. of tumours: 2
[1]
  Mean uterine weight: 72.1 mg
[35]
  No. of tumours: 11
[2]
  Mean uterine weight: 64.8 mg
[3]
  Mean uterine weight: 74.1 mg
[20]
  No. of tumours: 3
[4]
  Mean uterine weight: 38.9 mg
[23]
  No. of tumours: 3
[5]
  Mean uterine weight: 70.1 mg
[24]
  No. of tumours: 3
[25]
  % change tumor area: 7
[36]
  Tumor area: 43.4 mm**2 and <46.4 mm**2
[11]
  Serum prolactin level: 0.000126 mg/mL
[6]
  Mean uterine weight: 64.1 mg
[37]
  No. of tumours: 7
[7]
  Mean uterine weight: 62.1 mg
[8]
  Mean uterine weight: 65.6 mg

Source: ChEMBL document CHEMBL1122701, “Antiestrogens. 2. Structure-activity studies in a series of 3-aroyl-2-arylbenzo[b]thiophene derivatives leading to [6-hydroxy-2-(4-hydroxyphenyl)benzo[b]thien-3-yl] [4-[2-(1-piperidinyl)ethoxy]-phenyl]methanone hydrochloride (LY156758), a remarkably effective estrogen antagonist with only minimal …” (1984)
